# Legend:
# [1] = Pharmacokinetics of oral talazoparib in wild-type and ABCB1/ABCG2; assay type: in vivo, mouse; conditions: talazoparib 0.5 mg/kg p.o.; for Cmax: female, FVB, mouse, plasma, po, 0.5 mg/kg, mean (±SEM)
# Summary of the method: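 Adult female FVB wild-type or Abcb1a/Abcb1b/Abcg2-deficient mice (12–20 weeks, 4–5 per group) given test compound 0.5 mg/kg by oral gavage; dosing solution 0.1 mg/mL in 10% dimethylacetamide/5% Solutol HS/85% PBS. Blood at 5, 15, 30 min and 1, 2, 4 h, submandibular then retro-orbital (isoflurane), terminal cardiac. Plasma methanol-precipitated, UHPLC-MS/MS with isotope-labelled IS; Cmax visual, AUC(0–4 h) log-linear trapezoidal.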
# [2] = Influence of novobiocin pretreatment on talazoparib pharmacokinetics in mice; assay type: in vivo; conditions: female, FVB, mouse, plasma, po, 0.5 mg/kg, mean (±SEM), N=5; for AUC: 0-4 h
# Summary of the method: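 Female mice aged 12–20 weeks (wild-type FVB or ABCB1A/ABCB1B/ABCG2-null), fasted 2 h. Pretreatment (50 mg/kg in 5% dextrose) or vehicle given by oral gavage 30 min before test compound (0.1 mg/mL in 10% dimethylacetamide/5% Solutol HS/85% PBS). Blood sampled 5 min–4 h. Plasma assayed by UHPLC-MS/MS with isotope-labelled internal standard. Cmax read from the curve; AUC0–4h by log-linear trapezoidal rule.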
# [3] = Stability of talazoparib in mouse plasma QC samples; assay type: physicochemical; conditions: for Bench-top stability, mean deviation: ambient temperature (25 °C) for 6 h; for Bench-top stability, mean deviation / Auto-sampler stability, mean deviation / Re-injection stability, mean deviation: N=3; for Auto-sampler stability, mean deviation: auto-sampler at 4 °C for 24 h; for Re-injection stability, mean deviation: reanalyzed after 24 h in auto-sampler at 4 °C
# Summary of the method: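 Spiked mouse plasma QC at low (1.5 ng/mL) and high (80 ng/mL) levels. Conditions: bench-top at ambient temperature 6 h; extracts held in autosampler at 4 °C 24 h; processed samples re-injected after 24 h at 4 °C; three cycles of −80 °C storage for 12 h with room-temperature thaw. Quantified by UHPLC-MS/MS with isotope-labelled IS; acceptable within 85–115% of nominal.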
# [4] = clinical studies, oral; cited from earlier work
# ABCG2 = conditions: mice with a deficiency of only ABCG2; cited from earlier work
# [5] = tested on: MDCKII cells overexpressing ABCG2; conditions: cited from earlier work
# [6] = ABCB1/ABCG2(−/−) mice, novobiocin 50 mg/kg p.o. 30 min before talazoparib 0.5 mg/kg p.o.
# [7] = wild-type mice, novobiocin 50 mg/kg p.o. 30 min before talazoparib 0.5 mg/kg p.o.
structure (smiles),measurement,setting,value
Cn1ncnc1[C@H]1c2n[nH]c(=O)c3cc(F)cc(c23)N[C@@H]1c1ccc(F)cc1 [Talazoparib],increase in AUC with deficiency of ABCB1 and ABCG2,[1]; ABCB1/ABCG2(−/−) vs wild-type mice,~1.3 fold
same,Cmax,"[1]; ABCB1/ABCG2(−/−) mice, N=4",350 ng/mL
same,Cmax,"[1]; wild-type FVB mice, N=5",360 ng/mL
same,AUC,[2]; [6],890 ng·h/mL
same,AUC,[2]; [7],615 ng·h/mL
same,Cmax,"[2]; ABCB1/ABCG2(−/−) mice, co-treatment none (vehicle), talazoparib 0.5 mg/kg p.o.",352 ng/mL
same,Cmax,[2]; [6],449 ng/mL
same,Cmax,"[2]; wild-type mice, co-treatment none (vehicle), talazoparib 0.5 mg/kg p.o.",472 ng/mL
same,Cmax,[2]; [7],414 ng/mL
same,time stable in mouse plasma samples at room temperature,"[3]; bench-top, room temperature, mouse plasma",at least 6 h
same,auto-sampler and reinjection stability time,[3]; extracted samples at 4 °C in auto-sampler,at least 24 h
same,stability after repeated freeze and thaw cycles,"[3]; mouse plasma samples, three freeze-thaw cycles",remained stable
same,"Bench-top stability, mean deviation","[3]; nominal 1.5 ng/mL, mouse plasma",2.15%
same,"Auto-sampler stability, mean deviation",[3]; nominal 1.5 ng/mL,−4.34%
same,"Re-injection stability, mean deviation",[3]; nominal 1.5 ng/mL,0.64%
same,"Bench-top stability, mean deviation","[3]; nominal 80 ng/mL, mouse plasma",−8.09%
same,"Auto-sampler stability, mean deviation",[3]; nominal 80 ng/mL,−5.14%
same,"Re-injection stability, mean deviation",[3]; nominal 80 ng/mL,0.62%
same,terminal half-life,[4],~50 h
same,levels of talazoparib in plasma,ABCG2,unaltered
same,levels of talazoparib in cells,[5],unaltered
